Data published in ChEMBL document CHEMBL1144352, “Effects of flavonoids on cell proliferation and caspase activation in a human colonic cell line HT29: an SAR study” (2005).

Tests used:
Format in all cases: functional
HT-29 [1] = assay: Caspase 3/7 activity is expressed as ratio of caspase activation in treated human colonic cell line (HT-29) to that of untreated control cells after 5 hr
In short: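 Caspase 3/7 measured with ApopOne kit. HT-29 cells were seeded at 15 000/well and exposed to test molecule for 5 h. Reagent containing caspase substrate and lysis buffer was then added, followed by 45 min at 37 °C. Fluorescence read at excitation 485 nm and emission 538 nm. Reported as ratio of treated to untreated control, mean of duplicate wells on one plate.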

HT-29 [2] = assay: Antiproliferative effect against human colonic cell line (HT-29) after 24 hr at a concentration of 50 uM
In short: (§1)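 HT-29 cells plated at 15 000/well in DMEM with 5% fetal calf serum for 24 h, then medium replaced with fresh medium containing compound at 50 µM plus 200 µM sodium ascorbate. After incubation, neutral red (50 µg/mL) uptake for 2 h, formaldehyde/CaCl2 fixation, ethanol:acetic acid extraction, OD 550 nm. Result as % of control cells, mean ± SD, n > 18 wells, ≥4 experiments.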

HT-29 [3] = assay: Antiproliferative effect against human colonic cell line (HT-29) after 6 hr at a concentration of 50 uM; in short: as §1

In the case of C=CC(C)(CC/C=C(\C)CCC=C(C)C)c1c(O)cc(O)c2c(=O)cc(-c3ccccc3)oc12 (configuration not stated), the Caspase induction (HT-29 [1]) is reported as 6.9, the Activity (HT-29 [2]) is reported as 24.5 and the Activity (HT-29 [3]) is reported as 43.3.

For CC(C)=CCC/C(C)=C/Cc1c(O)cc(O)c2c(=O)cc(-c3ccccc3)oc12, the Caspase induction (HT-29 [1]) was 9, the Activity (HT-29 [2]) was 7.6 and the Activity (HT-29 [3]) was 18.

With CC(C)=CCOc1cc(O)cc2oc(-c3ccccc3)cc(=O)c12 the Caspase induction (HT-29 [1]) was 1.4, the Activity (HT-29 [2]) was 19.4 and the Activity (HT-29 [3]) was 17.

O=c1c(O)c(-c2ccc(O)c(O)c2)oc2cc(O)cc(O)c12 [QUERCETIN] was tested, and the Caspase induction (HT-29 [1]) was 1, the Activity (HT-29 [2]) was 51.3 and the Activity (HT-29 [3]) was 61.4.

For COc1cc(-c2cc(=O)c3c(OC)c(OC)c(OC)cc3o2)cc(OC)c1OC, the Activity (HT-29 [2]) was 100.7 and the Activity (HT-29 [3]) was 94.2.

O=C1C[C@@H](c2ccc(O)cc2)Oc2cc(O)cc(O)c21 [NARINGENIN] showed an Activity (HT-29 [2]) of 94.8 and an Activity (HT-29 [3]) of 102.2.

COc1ccc(-c2oc3cc(O)cc(O)c3c(=O)c2OC)c(OC)c1OC showed an Activity (HT-29 [2]) of 91.5 and an Activity (HT-29 [3]) of 89.7.

Work on C=CC(C)(C)c1cc(C(=O)/C=C/c2ccccc2)c(O)cc1O yielded a Caspase induction (HT-29 [1]) of 7.3, an Activity (HT-29 [2]) of 15.6 and an Activity (HT-29 [3]) of 35.4.

With COc1ccc(-c2oc3cc(O)cc(O)c3c(=O)c2OC)cc1 [ERMANIN] the Caspase induction (HT-29 [1]) was 1.2, the Activity (HT-29 [2]) was 77.1 and the Activity (HT-29 [3]) was 92.

Molecule CC(C)=CCc1c(O)cc(O)c2c(=O)cc(-c3ccccc3)oc12 has a Caspase induction (HT-29 [1]) of 0.9, an Activity (HT-29 [2]) of 75.5 and an Activity (HT-29 [3]) of 86.3.

CC(C)=CCc1c(O)cc(O)c2c(=O)c(O)c(-c3ccc(O)cc3)oc12 showed a Caspase induction (HT-29 [1]) of 2.7, an Activity (HT-29 [2]) of 71.1 and an Activity (HT-29 [3]) of 78.8.

In the case of COc1ccc(C(=O)/C=C(\O)c2ccc(O)cc2O)cc1, the Activity (HT-29 [2]) is reported as 96.6 and the Activity (HT-29 [3]) is reported as 96.2.

COc1cc(O)cc2oc(-c3ccccc3)cc(=O)c12 gave an Activity (HT-29 [2]) of 107.6 and an Activity (HT-29 [3]) of 104.7.

Work on COc1cc2oc(-c3ccccc3)cc(=O)c2c(O)c1C yielded an Activity (HT-29 [2]) of 83.8 and an Activity (HT-29 [3]) of 92.2.

Molecule Cc1c(O)cc2oc(-c3ccccc3)cc(=O)c2c1O has an Activity (HT-29 [2]) of 101 and an Activity (HT-29 [3]) of 104.

O=c1c(O)c(-c2ccc(O)cc2)oc2cc(O)cc(O)c12 [KAEMPFEROL] gave a Caspase induction (HT-29 [1]) of 1.8, an Activity (HT-29 [2]) of 89.6 and an Activity (HT-29 [3]) of 92.

COc1ccc(-c2oc3cc(O)cc(O)c3c(=O)c2OC)cc1OC gave a Caspase induction (HT-29 [1]) of 1.1, an Activity (HT-29 [2]) of 74.2 and an Activity (HT-29 [3]) of 87.9.

Molecule C=CC(C)(CCC=C(C)C)c1c(O)cc(O)c2c(=O)cc(-c3ccccc3)oc12 (configuration not stated) has a Caspase induction (HT-29 [1]) of 8.9, an Activity (HT-29 [2]) of 28.1 and an Activity (HT-29 [3]) of 28.4.

With COc1ccc(-c2oc3cc(O)cc(O)c3c(=O)c2O)cc1 [KAEMPFERIDE] the Caspase induction (HT-29 [1]) was 1, the Activity (HT-29 [2]) was 84.7 and the Activity (HT-29 [3]) was 99.77.

Molecule COc1cc(OC)c(-c2oc3cc(O)cc(O)c3c(=O)c2OC)cc1OC has an Activity (HT-29 [2]) of 92.5 and an Activity (HT-29 [3]) of 90.

With CC(C)=CCc1c(O)cc2oc(-c3ccccc3)cc(=O)c2c1O the Activity (HT-29 [2]) was 87.9 and the Activity (HT-29 [3]) was 87.9.

C=CC(C)(C)c1c(O)cc(O)c2c(=O)cc(-c3ccccc3)oc12 showed a Caspase induction (HT-29 [1]) of 1.1, an Activity (HT-29 [2]) of 57.7 and an Activity (HT-29 [3]) of 76.7.

With CC(C)=CCc1c(O)c(O)c2oc(-c3ccccc3)cc(=O)c2c1O the Caspase induction (HT-29 [1]) was 1.6, the Activity (HT-29 [2]) was 71.7 and the Activity (HT-29 [3]) was 67.4.

With O=c1cc(-c2ccccc2)oc2cc(OCc3ccccc3)cc(O)c12 the Activity (HT-29 [2]) was 87.1 and the Activity (HT-29 [3]) was 96.6.

O=C(/C=C/c1ccc(O)cc1)c1c(O)cc(O)cc1O [4,2',4',6'-TETRAHYDROXYCHALCONE] was tested, and the Activity (HT-29 [2]) was 94.1 and the Activity (HT-29 [3]) was 102.

C=CC(C)(C)c1c(O)cc(O)c2c(=O)c(O)c(-c3ccc(OC)cc3)oc12 showed an Activity (HT-29 [2]) of 42.1 and an Activity (HT-29 [3]) of 56.4.

CC(C)=CCC/C(C)=C/COc1cc(O)c2c(=O)cc(-c3ccccc3)oc2c1 was tested, and the Caspase induction (HT-29 [1]) was 1.2, the Activity (HT-29 [2]) was 84.3 and the Activity (HT-29 [3]) was 90.4.

With COc1ccc(-c2cc(=O)c3c(OC)c(OC)c(OC)cc3o2)cc1O the Activity (HT-29 [2]) was 102.1 and the Activity (HT-29 [3]) was 95.4.

With O=c1cc(-c2ccccc2)oc2c(Cc3ccccc3)c(O)cc(O)c12 the Activity (HT-29 [2]) was 97.4 and the Activity (HT-29 [3]) was 103.2.

Work on CC(C)=CCc1c(O)cc(O)c2c(=O)cc(-c3ccc(O)cc3)oc12 yielded an Activity (HT-29 [2]) of 56.2 and an Activity (HT-29 [3]) of 76.9.

In the case of COc1cc(-c2oc3cc(O)cc(O)c3c(=O)c2OC)cc(OC)c1OC, the Activity (HT-29 [2]) is reported as 101.8 and the Activity (HT-29 [3]) is reported as 101.9.

Molecule O=c1cc(-c2ccccc2)oc2cc(O)cc(O)c12 [CHRYSIN] has a Caspase induction (HT-29 [1]) of 0.8, an Activity (HT-29 [2]) of 62.8 and an Activity (HT-29 [3]) of 86.6.

CC(C)=CCc1c(O)cc(O)c2c(=O)c(O)c(-c3ccc(O)c(O)c3)oc12 was tested, and the Caspase induction (HT-29 [1]) was 1.9, the Activity (HT-29 [2]) was 67 and the Activity (HT-29 [3]) was 68.

With C=CC(C)(C)c1c(O)cc(O)c2c(=O)c(OC)c(-c3ccc(OC)c(OC)c3)oc12 the Caspase induction (HT-29 [1]) was 5.2, the Activity (HT-29 [2]) was 4.7 and the Activity (HT-29 [3]) was 8.5.

Molecule O=c1cc(-c2ccccc2)oc2cc(O)c(Cc3ccccc3)c(O)c12 has an Activity (HT-29 [2]) of 57.6 and an Activity (HT-29 [3]) of 65.3.

CC(C)=CCC/C(C)=C/CC/C(C)=C/COc1cc(O)c2c(=O)cc(-c3ccccc3)oc2c1 was tested, and the Activity (HT-29 [2]) was 83.3 and the Activity (HT-29 [3]) was 87.8.

C=CC(C)(C)c1c(O)cc(O)c2c(=O)c(O)c(-c3ccccc3)oc12 was tested, and the Caspase induction (HT-29 [1]) was 1.1, the Activity (HT-29 [2]) was 63 and the Activity (HT-29 [3]) was 76.7.

For COc1c(-c2ccccc2)oc2c(O)c(O)c(CC=C(C)C)c(O)c2c1=O, the Caspase induction (HT-29 [1]) was 3.5, the Activity (HT-29 [2]) was 71.8 and the Activity (HT-29 [3]) was 59.8.

Molecule CC(C)=CCC/C(C)=C/Cc1c(O)cc2oc(-c3ccccc3)cc(=O)c2c1O has a Caspase induction (HT-29 [1]) of 1.9, an Activity (HT-29 [2]) of 53.9 and an Activity (HT-29 [3]) of 58.2.

For C=CC(C)(C)c1c(O)cc(O)c2c(=O)c(OC)c(-c3ccc(OC)cc3)oc12, the Caspase induction (HT-29 [1]) was 8.1, the Activity (HT-29 [2]) was 20.1 and the Activity (HT-29 [3]) was 34.5.

Work on C=CC(C)(C)c1c(O)cc2oc(-c3ccccc3)cc(=O)c2c1O yielded an Activity (HT-29 [2]) of 79.1 and an Activity (HT-29 [3]) of 90.4.

With C=CC(C)(C)c1c(O)cc(O)c2c(=O)c(OC)c(-c3ccccc3)oc12 the Caspase induction (HT-29 [1]) was 1.3, the Activity (HT-29 [2]) was 79.4 and the Activity (HT-29 [3]) was 79.3.
